By IC50 is commonly meant the point on the concentration scale where inhibition reaches its midpoint. What is called GI50 is the concentration giving 50% growth inhibition. Low values mean greater sensitivity of the cells, high ones lower sensitivity of the cells.

SMILES strings stand for the structures. Converted amounts (≈) assume the structure as drawn.

20 compounds from ChEMBL document CHEMBL3804768, “Structure-Activity Relationship Studies of Mitogen Activated Protein Kinase Interacting Kinase (MNK) 1 and 2 and BCR-ABL1 Inhibitors Targeting Chronic Myeloid Leukemic Cells” (J Med Chem, 2016) can be followed below.

For series [1], the target named is Bcr/Abl fusion protein (Homo sapiens, UniProt P00519). The series is described as follows: Inhibition of BCR fused full length human recombinant N-terminal His-tagged ABL (2 to 1130 residues) expressed in baculovirus expression system using FL-peptide 2 substrate preincubated for 10 mins followed by substrate addition measured after 60 mins by mobility shift assay.

For series [2], the target named is MAP kinase-interacting serine/threonine-protein kinase 1 (Homo sapiens, UniProt Q9BUB5). The series is described as follows: Inhibition of N-terminal GST-tagged MNK1 kinase domain (37 to 341 residues) (unknown origin) expressed in Escherichia coli BL21(DE3) cells using JH3 peptide substrate preincubated for 10 mins followed by substrate addition measured after 60 mins by mobility shift assay.

For series [3], the target named is MAP kinase-interacting serine/threonine-protein kinase 2 (Homo sapiens, UniProt Q9HBH9). The series is described as follows: Inhibition of N-terminal GST-tagged MNK2 kinase domain (72 to 385 residues) (unknown origin) expressed in Escherichia coli BL21(DE3) cells using JH3 peptide substrate preincubated for 10 mins followed by substrate addition measured after 60 mins by mobility shift assay.

Series [4] deals with Tyrosine-protein kinase ABL1 (Homo sapiens, UniProt P00519, T315I). The series is described as follows: Inhibition of full length human recombinant N-terminal His-tagged ABL (2 to 1130 residues) T315I mutant expressed in baculovirus expression system using FL-peptide 2 substrate preincubated for 10 mins followed by substrate addition measured after 60 mins by mobility shift assay. Summed up:
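Buffer is 100 mM HEPES pH 7.5, 10 mM MgCl2, 0.004% Tween 20, 1 mM DTT, 0.003% Brij L23. Enzyme and compound sit 10 min before ATP/substrate is added. The reaction runs 60 min at room temperature, is stopped with 10 mM EDTA, and is read by mobility shift.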

Series [5] has as its target MAP kinase-interacting serine/threonine-protein kinase 1/2 (Homo sapiens, UniProt Q9HBH9+Q9BUB5). Briefly: Inhibition of MNK1/MNK2 in human HeLa cells assessed as reduction in phosphorylation of eIF4E at Ser209 after 2 hrs by AlphaScreen SureFire assay. The class given is cell-based. The gist of the method:
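HeLa cells were grown in DMEM with 10% FBS and penicillin/streptomycin, seeded at 30,000 per well and left 24 h. They were then exposed to serially diluted compound in serum-free DMEM for 2 h at 37 °C and lysed with shaking for 20 min. Phospho-eIF4E Ser209 was read by AlphaScreen SureFire with 2 h acceptor and 2 h donor steps at room temperature. Dose response was run in triplicate.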
In general terms: Bead proximity is the source of the signal in Alpha formats.

In series [6] the test system is K562. Briefly: Antiproliferative activity against human K562 cells over expressing eIF4E after 48 hrs by Cell-Titer-Glo luminescent cell viability assay. It counts as functional. The settings on record: K562, 48 h. Summed up:
(§1)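 Cells seeded at 5000 per well in growth medium, exposed to serial doses from 0.003 μM to 50 μM for 48 h at 37 °C, 5% CO2. Viability was read by CellTiter-Glo luminescence and GI50 taken from the dose-response curve. Dose response was run in triplicate and the curve repeated twice. K562 eIF4E-overexpressing cells were cultured in RPMI with 10% FBS.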

The subject of series [7] is K562. Briefly: Antiproliferative activity against human K562 cells after 48 hrs by Cell-Titer-Glo luminescent cell viability assay. It counts as functional. Particulars: K562, 48 h. The gist of the method: as §1
The nature of series [8]: Antiproliferative activity against human BV173 cells after 48 hrs by Cell-Titer-Glo luminescent cell viability assay. The class given is functional. Particulars: BV-173, 48 h. Summed up:
as §1

Series [9] is described as follows: Antiproliferative activity against human EM2 cells after 48 hrs by Cell-Titer-Glo luminescent cell viability assay. Particulars: EM-2, 48 h. It counts as functional. Summed up:
as §1

The nature of series [10]: Antiproliferative activity against human KCL22 cells after 48 hrs by Cell-Titer-Glo luminescent cell viability assay. It counts as functional. The settings on record: KCL-22, 48 h.
Series [11] is described as follows: Antiproliferative activity against human JURL-MK1 cells after 48 hrs by Cell-Titer-Glo luminescent cell viability assay. The class given is functional. The settings on record: JURL-MK1, 48 h.
Series [12] has as its system K562. Briefly: Antitumor activity against human K562 cells over expressing eIF4E xenografted in NOD-SCID mouse assessed as tumor growth inhibition at 200 mg/kg, po qd administered through oral gavage for 14 days relative to control. It counts as functional. The settings on record: 336 h, read-out: TGI. Summed up: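 Female SCID mice, 7-10 weeks old, received 1 x 10^7 K562 eIF4E-overexpressing cells subcutaneously. At tumor volumes of 75-245 mm³ (w²×l/2) mice were randomized and gavaged once daily for 14 days at 10 mL/kg.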
In general terms: In xenograft studies the graft and the host belong to different species.

The nature of series [13]: Thermodynamic solubility in pH 4 pION buffer at 500 uM incubated for 18 hrs by UV-spectrophotometry. It counts as physicochemical. Particulars: read-out: Therm_solubility.
Series [14] concerns the target Cytochrome P450 3A4 (Homo sapiens, UniProt P08684). The series is described as follows: Inhibition of CYP3A4 (unknown origin). It counts as ADME.
Series [15] deals with Cytochrome P450 2D6 (Homo sapiens, UniProt P10635). The series is described as follows: Inhibition of CYP2D6 (unknown origin). It counts as ADME.
Series [16] can be described thus: Permeability of compound by PAMPA. The settings on record: read-out: permeability. It counts as ADME.
A short description of series [17]: Thermodynamic solubility in pH 7 pION buffer at 500 uM incubated for 18 hrs by UV-spectrophotometry. Particulars: read-out: Therm_solubility. It counts as physicochemical.

Sequence of MAP kinase-interacting serine/threonine-protein kinase 1 (Q9BUB5 whole entry, the tested form may be a part): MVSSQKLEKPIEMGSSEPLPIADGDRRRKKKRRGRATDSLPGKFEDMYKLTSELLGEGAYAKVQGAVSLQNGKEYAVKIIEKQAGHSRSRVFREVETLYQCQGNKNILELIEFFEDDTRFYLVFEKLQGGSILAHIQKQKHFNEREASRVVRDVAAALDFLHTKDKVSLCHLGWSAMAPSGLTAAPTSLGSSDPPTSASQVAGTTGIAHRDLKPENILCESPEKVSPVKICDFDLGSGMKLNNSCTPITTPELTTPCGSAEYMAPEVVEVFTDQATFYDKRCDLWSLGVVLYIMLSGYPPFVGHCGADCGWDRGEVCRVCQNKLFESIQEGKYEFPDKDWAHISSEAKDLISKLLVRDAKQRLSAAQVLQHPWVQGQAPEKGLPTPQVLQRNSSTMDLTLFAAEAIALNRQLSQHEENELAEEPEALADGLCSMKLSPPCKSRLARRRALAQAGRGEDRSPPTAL
Sequence of Cytochrome P450 2D6 (P10635 whole entry): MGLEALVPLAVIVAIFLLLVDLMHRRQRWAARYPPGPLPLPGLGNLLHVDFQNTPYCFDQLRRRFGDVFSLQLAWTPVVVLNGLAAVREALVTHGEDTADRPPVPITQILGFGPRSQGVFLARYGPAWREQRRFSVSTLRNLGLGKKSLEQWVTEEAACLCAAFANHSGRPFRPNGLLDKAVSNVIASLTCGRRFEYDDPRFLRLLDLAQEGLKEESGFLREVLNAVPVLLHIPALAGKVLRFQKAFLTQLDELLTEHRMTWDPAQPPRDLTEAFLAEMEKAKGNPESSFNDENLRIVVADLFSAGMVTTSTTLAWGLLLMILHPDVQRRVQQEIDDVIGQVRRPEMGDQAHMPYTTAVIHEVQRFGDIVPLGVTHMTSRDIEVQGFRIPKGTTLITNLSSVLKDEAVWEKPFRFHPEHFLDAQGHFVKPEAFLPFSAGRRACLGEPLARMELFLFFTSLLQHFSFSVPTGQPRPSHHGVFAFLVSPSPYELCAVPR
Sequence of MAP kinase-interacting serine/threonine-protein kinase 2 (Q9HBH9 whole entry, the tested form may be a part): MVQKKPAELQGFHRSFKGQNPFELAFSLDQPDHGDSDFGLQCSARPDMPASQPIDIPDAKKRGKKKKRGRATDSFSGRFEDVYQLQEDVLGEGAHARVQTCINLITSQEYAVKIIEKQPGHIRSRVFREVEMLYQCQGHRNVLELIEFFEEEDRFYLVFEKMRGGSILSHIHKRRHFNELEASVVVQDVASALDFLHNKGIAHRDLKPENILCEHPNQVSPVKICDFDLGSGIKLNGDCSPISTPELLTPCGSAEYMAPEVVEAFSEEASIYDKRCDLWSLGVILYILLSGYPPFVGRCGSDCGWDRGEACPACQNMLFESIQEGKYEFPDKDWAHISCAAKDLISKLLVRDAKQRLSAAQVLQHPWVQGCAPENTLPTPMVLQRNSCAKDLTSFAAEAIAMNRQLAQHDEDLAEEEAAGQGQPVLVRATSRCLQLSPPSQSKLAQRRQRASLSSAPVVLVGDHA
Sequence of Cytochrome P450 3A4 (P08684 whole entry): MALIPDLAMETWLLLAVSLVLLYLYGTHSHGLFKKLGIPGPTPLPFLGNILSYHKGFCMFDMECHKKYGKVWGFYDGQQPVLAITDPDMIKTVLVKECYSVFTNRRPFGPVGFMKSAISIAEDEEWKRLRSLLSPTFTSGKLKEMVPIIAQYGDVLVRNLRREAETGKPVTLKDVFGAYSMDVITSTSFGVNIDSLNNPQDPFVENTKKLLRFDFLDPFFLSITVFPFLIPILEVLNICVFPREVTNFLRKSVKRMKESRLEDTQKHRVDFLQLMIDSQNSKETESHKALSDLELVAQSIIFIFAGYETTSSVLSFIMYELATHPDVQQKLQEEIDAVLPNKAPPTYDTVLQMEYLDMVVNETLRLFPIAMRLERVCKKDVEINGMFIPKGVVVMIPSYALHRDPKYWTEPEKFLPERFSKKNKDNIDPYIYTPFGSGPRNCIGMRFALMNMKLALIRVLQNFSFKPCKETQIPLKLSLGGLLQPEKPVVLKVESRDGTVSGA

Turning to `CCN1CCN(Cc2ccc(NC(=O)COc3ccc(-c4ccc(NC(C)=O)nc4)cc3)cc2C(F)(F)F)CC1`, the 50% inhibitory concentration (IC50) in series [1] came out at 0.39 µM; in series [2] it was 5.68 µM; in series [3], 0.033 µM; in series [4], 0.17 µM; in series [5] it was 0.68 µM. Besides, growth in series [6] was halved (GI50) at 0.1 µM.

As for `CC(C)C(=O)Nc1ccc(-c2ccc(NCC(=O)Nc3ccc(CN4CCNCC4)c(C(F)(F)F)c3)cc2)cn1`, the half-inhibitory concentration (IC50) is > 10 µM in [1]; 7.7 µM in series [2]; 0.13 µM in series [3]; > 10 µM in [4]; 0.86 µM in series [5]. The compound also gave a concentration for 50% growth inhibition (GI50) in series [6] of 3.3 µM.

With `Cc1ccc(NC(=O)c2ccc(CN3CCN(C)CC3)cc2)cc1Nc1nccc(-c2cccnc2)n1` [IMATINIB], the GI50 in series [7] came out at 0.2 µM; in series [8], 0.1 µM; in series [9], 0.26 µM; in series [10] it was 0.43 µM; in series [11] it was 0.06 µM. Besides, in [12], the inhibition in vivo at 200 mg/kg was 57%.

For `CCN1CCN(Cc2ccc(NC(=O)COc3ccc(-c4ccccn4)cc3)cc2C(F)(F)F)CC1`, the half-maximal inhibitory concentration (IC50) in series [1], in series [2] and in [3] was > 10 µM in each case.

As to `O=C(COc1ccc(-c2cccnc2)cc1)Nc1ccc(CN2CCNCC2)c(C(F)(F)F)c1`, the half-maximal inhibitory concentration (IC50) was > 10 µM in series [1], 0.35 µM in series [2] and 0.012 µM in series [3].

With `CCN1CCN(Cc2ccc(NC(=O)COc3ccc(-c4cccnc4)cc3)cc2C(F)(F)F)CC1`, the IC50 is > 10 µM in series [1], 0.57 µM in series [2], 0.014 µM in series [3] and 0.098 µM in series [5]. The GI50 in series [6] was > 10 µM.

As to `CCN1CCC(Cc2ccc(NC(=O)COc3ccc(-c4cccnc4)cc3)cc2C(F)(F)F)CC1`, the IC50 in [1], in series [2] and in [3] was > 10 µM in each case.

Consider `CCN1CCN(Cc2ccc(NC(=O)COc3ccc(-c4cccnc4)cc3)cc2C2CC2)CC1`, for which the half-maximal inhibitory concentration (IC50) in [1] is > 10 µM; in series [2], > 10 µM; in series [3], 0.13 µM.

With `O=C(CNc1ccc(-c2ccc(NC(=O)C3CC3)nc2)cc1)Nc1ccc(CN2CCNCC2)c(C(F)(F)F)c1`, the concentration for half-maximal inhibition (IC50) amounted to 0.21 µM in [1]; 0.51 µM in series [2]; 0.008 µM in series [3]; 0.1 µM in [4]; 0.32 µM in series [5]; 1.1 µM in [14]. Also, the IC50 in [15] is > 20 µM. In series [6], this compound displayed a GI50 of 0.08 µM. Further, the solubility thermodynamic at 18 h, 500 µM in [13] came to 109 µg/mL (≈ 197 µM). Besides, the Papp in series [16] was determined as 5.53 ×10⁻⁶ cm/s.

In the case of `CCN1CCN(Cc2ccc(NC(=O)C(C)Oc3ccc(-c4cccnc4)cc3)cc2C(F)(F)F)CC1` (configuration not stated), the half-maximal inhibitory concentration (IC50) in series [1], in series [2] and in series [3] was > 10 µM each time.

With `CCN1CCN(Cc2ccc(NC(=O)Cc3ccc(Oc4cc(NC)ncn4)cc3)cc2C(F)(F)F)CC1`, the half-inhibitory concentration (IC50) in series [1] was > 10 µM; in series [2], 3.69 µM; in series [3] it was 0.022 µM.

Turning to `CCN1CCN(Cc2ccc(NC(=O)Cc3ccc(Oc4ccnc(NC)c4)cc3)cc2C(F)(F)F)CC1`, the half-inhibitory concentration (IC50) in [1] turned out to be 0.58 µM; in series [2] it was 0.37 µM; in [3] it was 0.008 µM.

In the case of `CCN1CCN(Cc2ccc(CC(=O)Nc3ccc(Oc4cc(NC)ncn4)cc3)cc2C(F)(F)F)CC1`, the IC50 in [1] is > 10 µM; in series [2], > 10 µM; in series [3], 0.76 µM.

As for `CCN1CCN(Cc2ccc(NC(=O)COc3ccc(-c4ccc(C(=O)NC)nc4)cc3)cc2C(F)(F)F)CC1`, the IC50 is > 10 µM in series [1], > 10 µM in series [2] and 6.86 µM in [3].

Take `CCN1CCN(Cc2ccc(NC(=O)COc3ccc(-c4ccncc4)cc3)cc2C(F)(F)F)CC1`: the IC50 in series [1] is > 10 µM; in [2], > 10 µM; in series [3] it was 1.91 µM.

As to `CCN1CCN(Cc2ccc(NC(=O)CNc3ccc(-c4cccnc4)cc3)cc2C(F)(F)F)CC1`, the half-inhibitory concentration (IC50) in series [1] was > 10 µM; in [2], 0.35 µM; in series [3], 0.011 µM.

In the case of `CCC1CCN(Cc2ccc(NC(=O)COc3ccc(-c4cccnc4)cc3)cc2C(F)(F)F)CC1`, the values for the concentration for half-maximal inhibition (IC50) in series [1], in series [2] and in series [3] were > 10 µM, 4.51 µM and 0.082 µM, respectively.

In the case of `CCN1CCN(Cc2ccc(NC(=O)CNc3ccc(-c4ccc(NC(C)=O)nc4)cc3)cc2C(F)(F)F)CC1`, the IC50 in [1] turned out to be 0.38 µM; in series [2], 5.98 µM; in series [3], 0.044 µM; in [4], 0.09 µM; in series [5], 0.32 µM; in series [14], 3.2 µM. For the same compound, the half-inhibitory concentration (IC50) in series [15] was > 20 µM. Further, it took 0.34 µM to inhibit growth in [6] by half (GI50). Besides, in series [17], the solubility thermodynamic at 18 h, 500 µM is 0.6 µg/mL (≈ 1.08 µM). Moreover, the Papp in series [16] was found to be 26.2 ×10⁻⁶ cm/s.

Turning to `CC(=O)Nc1ccc(-c2ccc(NCC(=O)Nc3ccc(CN4CCNCC4)c(C(F)(F)F)c3)cc2)cn1`, the IC50 in series [1] turned out to be 0.88 µM; in series [2], 3.92 µM; in series [3], 0.032 µM; in series [4], 0.24 µM; in series [5] it was 0.2 µM; in [14] it was 2.4 µM. Further, the IC50 in series [15] was > 20 µM. For the same compound, growth in series [6] was halved (GI50) at 0.4 µM. The solubility thermodynamic at 18 h, 500 µM in series [13] stood at 132 µg/mL (≈ 250 µM). Moreover, the Papp in [16] stood at 1.13 ×10⁻⁶ cm/s.

For `CCN1CCN(Cc2ccc(NC(=O)Cc3ccc(Oc4ccncc4)cc3)cc2C(F)(F)F)CC1`, the IC50 in [1] was determined as 3.88 µM; in series [2] it was 0.54 µM; in [3], 0.01 µM.
